Assay results as given in ChEMBL document CHEMBL1275449, “Potent in vitro antifungal activities of naturally occurring acetylenic acids” (Antimicrob Agents Chemother, 2008).
In brackets after ≈: the same amount, converted by molar mass.

Legend:
BT-549 = test: Cytotoxicity against human BT549 cells up to 32 uM by neutral red method; format: cell-based
Method in brief: (§1)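 Neutral red uptake cytotoxicity, top concentration 32 μM.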

Candida tropicalis = test: Antifungal activity against Candida tropicalis ATCC 750 after 48 hrs by CLSI method; format: functional, organism-based; conditions: ATCC 750, 48 h
Method in brief: (§2)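 Yeast suspensions made from 3-5 colonies off 24-72 h SD agar plates in saline. They were diluted by OD630 standard curve in RPMI 1640 (0.2% dextrose, 0.03% glutamine, 0.165 M MOPS, pH 7.0) to 1.5 × 10³ CFU/ml. Twofold dilutions (11 concentrations, 20% DMSO-saline) run in duplicate. OD530 read before and after 35°C, 48 h. Line values are top test concentrations; no-growth endpoints give MIC/MFC.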

SK-MEL = test: Cytotoxicity against human SK-MEL cells up to 32 uM by neutral red method; format: cell-based; method in brief: as §1
Candida albicans [1] = test: Antifungal activity against Fluconazole resistant Candida albicans clinical isolate 17 after 48 hrs by CLSI method; format: functional, organism-based
Method in brief: (§3)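 CLSI broth microdilution. Colonies from 24–72 h SD agar suspended in saline and sized by OD630 standard curve. Inoculum 1.5 × 10³ CFU/ml (final) in RPMI 1640 (0.2% dextrose, 0.03% glutamine, 0.165 M MOPS, pH 7.0). Twofold dilutions (11 levels) from 20% DMSO-saline, in duplicate. 35°C for 48 h, OD530 read before and after. IC50 fitted from % growth. MIC: no detectable growth. MFC: subculture onto SD agar.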

Aspergillus fumigatus [2] = test: Antifungal activity against Aspergillus fumigatus ATCC 204305 after 48 h by CLSI method; conditions: ATCC 204305, 48 h
Pichia kudriavzevii = test: Antifungal activity against Candida krusei ATCC 6258 after 48 hrs by CLSI method; format: functional, organism-based; conditions: ATCC 6258, 48 h
Method in brief: (§4)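 Candida inocula came from 24–72-h SD agar colonies suspended in saline. They were diluted by OD630 standard curve into RPMI 1640 (0.2% dextrose, 0.03% glutamine, 0.165 M MOPS, pH 7.0) to 1.5 × 10³ CFU/ml. Compounds were run as 11 twofold dilutions in 20% DMSO-saline, in duplicate, at 35°C for 48 h, with OD530 read before and after. Percent growth at the top concentration, IC50, MIC, and MFC (SD agar plating) were derived.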

Candida albicans [3] = test: Antifungal activity against Candida albicans ATCC 90028 after 48 hrs by CLSI method; format: functional, organism-based; conditions: ATCC 90028, 48 h; method in brief: as §3
Aspergillus flavus = test: Antifungal activity against Aspergillus flavus ATCC 204304 after 48 h by CLSI method; conditions: ATCC 204304, 48 h
Aspergillus niger = test: Antifungal activity against Aspergillus niger ATCC 16404 after 48 h by CLSI method; conditions: ATCC 16404, 48 h
Candida albicans [4] = test: Antifungal activity against Candida albicans ATCC 200955 after 48 hrs by CLSI method; format: functional, organism-based; conditions: ATCC 200955, 48 h; method in brief: as §3
Cryptococcus neoformans [5] = test: Antifungal activity against Cryptococcus neoformans ATCC 90113 after 72 hrs by CLSI method; format: functional, organism-based; conditions: ATCC 90113, 72 h
Method in brief: (§5)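 SD broth replaced RPMI because growth in RPMI was poor; other CLSI conditions were kept. Inoculum was 1.5 × 10³ CFU/ml from colonies on SD agar, checked by plating. Twofold serial dilutions (11 concentrations) in 20% DMSO-saline were tested in duplicate. OD530 was read before and after incubation at 35°C for 72 h. Percent growth gave IC50; the MIC is the lowest concentration with no detectable growth.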

Candida parapsilosis = test: Antifungal activity against Candida parapsilosis ATCC 22019 after 48 hrs by CLSI method; format: functional, organism-based; conditions: Lodderomyces parapsilosis, ATCC 22019, 48 h; method in brief: as §2
SK-OV-3 = test: Cytotoxicity against human SKOV3 cells up to 32 uM by neutral red method; format: cell-based; method in brief: as §1
Vero = test: Cytotoxicity against African green monkey Vero cells up to 32 uM by neutral red method; format: cell-based; conditions: chlorocebus sabaeus; method in brief: as §1
KB = test: Cytotoxicity against human KB cells up to 32 uM by neutral red method; format: cell-based; method in brief: as §1
LLC-PK1 = test: Cytotoxicity against pig LLC-PK1 cells up to 32 uM by neutral red method; format: cell-based, Sus scrofa; method in brief: as §1
Aspergillus fumigatus [6] = test: Antifungal activity against Aspergillus fumigatus ATCC 90906 after 48 h by CLSI method; conditions: ATCC 90906, 48 h
[7] = system: Trichophyton mentagrophytes; test: Antifungal activity against Trichophyton mentagrophytes ATCC MYA-4439 by CLSI method; format: functional, organism-based
Method in brief: (§6)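 Growth scraped from 1- to 6-week-old potato dextrose slants and filtered through Miracloth. Diluted in 5% Alamar blue-RPMI 1640 (MOPS pH 7.0) to 2.7 × 10⁴ CFU/ml. Eleven twofold dilutions in duplicate. Fluorescence at 544 nm excitation/590 nm emission read before and after 35°C, 5 days. IC50 fitted from percent growth. MIC taken as no detectable growth; MFC from clear or blue wells plated on PD agar.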

Candida albicans [8] = test: Antifungal activity against Candida albicans ATCC 14053 after 48 hrs by CLSI method; format: functional, organism-based; conditions: ATCC 14053, 48 h; method in brief: as §3
Trichophyton rubrum [9] = test: Antifungal activity against Trichophyton rubrum ATCC MYA-4438 by CLSI method; format: functional, organism-based; method in brief: as §6
[10] = system: Trichophyton mentagrophytes; test: Antifungal activity against Trichophyton mentagrophytes ATCC 9533 by CLSI method; format: functional, organism-based; method in brief: as §6
Candida albicans [11] = test: Antifungal activity against Candida albicans ATCC 32354 after 48 hrs by CLSI method; format: functional, organism-based; conditions: ATCC 32354, 48 h; method in brief: as §3
Candida albicans [12] = test: Antifungal activity against Fluconazole resistant Candida albicans clinical isolate 1 after 48 hrs by CLSI method; format: functional, organism-based; method in brief: as §3
Candida albicans [13] = test: Antifungal activity against Candida albicans ATCC 60193 after 48 hrs by CLSI method; format: functional, organism-based; conditions: ATCC 60193, 48 h; method in brief: as §3
Trichophyton rubrum [14] = test: Antifungal activity against Trichophyton rubrum ATCC 10218 by CLSI method; format: functional, organism-based; method in brief: as §6
Nakaseomyces glabratus = test: Antifungal activity against Candida glabrata ATCC 90030 after 48 hrs by CLSI methodCandida glabrata; format: functional, organism-based; conditions: ATCC 90030, 48 h; method in brief: as §4
Cryptococcus neoformans [15] = test: Antifungal activity against Cryptococcus neoformans ATCC 66031 after 72 hrs by CLSI method; format: functional, organism-based; conditions: ATCC 66031, 72 h; method in brief: as §5

## CCCCCC#CCC#CCC#CCC#CCCCC(=O)O
BT-549
  Activity: Non-toxic
Candida tropicalis
  IC50: 27.7 µM
SK-MEL
  Activity: Non-toxic
Candida albicans [1]
  IC50: 3.5 µM
  MIC: 42.2 µM (≈ 12.5 µg/mL)
Aspergillus fumigatus [2]
  IC50: 10 µM
  MIC: 84.5 µM (≈ 25 µg/mL)
Pichia kudriavzevii
  IC50: > 169 µM
Candida albicans [3]
  IC50: 5 µM
  MIC: 42.2 µM (≈ 12.5 µg/mL)
Aspergillus flavus
  IC50: > 169 µM
Aspergillus niger
  IC50: 100 µM
Candida albicans [4]
  IC50: 2 µM
  MFC: 21.1 µM (≈ 6.25 µg/mL)
  MIC: 5.3 µM (≈ 1.57 µg/mL)
Cryptococcus neoformans [5]
  IC50: > 169 µM
Candida parapsilosis
  IC50: 5.4 µM
  MIC: 63.3 µM (≈ 18.8 µg/mL)
SK-OV-3
  Activity: Non-toxic
Vero
  Activity: Non-toxic
KB
  Activity: Non-toxic
LLC-PK1
  Activity: Non-toxic
Aspergillus fumigatus [6]
  IC50: 13.3 µM
  MIC: 84.5 µM (≈ 25 µg/mL)
[7]
  IC50: 6.7 µM
  MIC: 31.7 µM (≈ 9.4 µg/mL)
Candida albicans [8]
  IC50: 8.1 µM
  MIC: 63.3 µM (≈ 18.8 µg/mL)
Trichophyton rubrum [9]
  IC50: 2.9 µM
  MIC: 31.7 µM (≈ 9.4 µg/mL)
[10]
  IC50: 14.2 µM
  MIC: 21.1 µM (≈ 6.25 µg/mL)
Candida albicans [11]
  IC50: 4 µM
  MIC: 31.7 µM (≈ 9.4 µg/mL)
Candida albicans [12]
  IC50: 1.7 µM
  MIC: 42.2 µM (≈ 12.5 µg/mL)
Candida albicans [13]
  IC50: 4.5 µM
  MIC: 63.3 µM (≈ 18.8 µg/mL)
Trichophyton rubrum [14]
  IC50: 8.4 µM
  MIC: 15.8 µM (≈ 4.68 µg/mL)

## CCCCCCCCCCC#CCCCCC(=O)O
Nakaseomyces glabratus
  IC50: > 188 µM
BT-549
  Activity: Non-toxic
Candida tropicalis
  IC50: 49.1 µM
SK-MEL
  Activity: Non-toxic
Candida albicans [1]
  IC50: 18.8 µM
  MIC: 70.4 µM (≈ 18.8 µg/mL)
Aspergillus fumigatus [2]
  IC50: 36.6 µM
  MIC: 141 µM (≈ 37.5 µg/mL)
Pichia kudriavzevii
  IC50: 1.9 µM
  MIC: 4.4 µM (≈ 1.17 µg/mL)
Candida albicans [3]
  IC50: 95.4 µM
Aspergillus niger
  IC50: > 188 µM
Candida albicans [4]
  IC50: 66.7 µM
Cryptococcus neoformans [5]
  IC50: > 188 µM
SK-OV-3
  Activity: Non-toxic
Vero
  Activity: Non-toxic
KB
  Activity: Non-toxic
LLC-PK1
  Activity: Non-toxic
Cryptococcus neoformans [15]
  IC50: 1.2 µM
  MIC: 188 µM (≈ 50 µg/mL)
[7]
  IC50: 3 µM
  MFC: 5.9 µM (≈ 1.57 µg/mL)
  MIC: 5.9 µM (≈ 1.57 µg/mL)
Candida albicans [8]
  IC50: > 188 µM
Trichophyton rubrum [9]
  IC50: 4.1 µM
  MIC: 29.3 µM (≈ 7.81 µg/mL)
[10]
  IC50: 3.7 µM
  MFC: 11.7 µM (≈ 3.12 µg/mL)
  MIC: 7.3 µM (≈ 1.94 µg/mL)
Candida albicans [11]
  IC50: 188 µM
Candida albicans [12]
  IC50: 82.2 µM
Candida albicans [13]
  IC50: 150 µM
Trichophyton rubrum [14]
  IC50: 6.5 µM
  MFC: 23.5 µM (≈ 6.26 µg/mL)
  MIC: 17.6 µM (≈ 4.69 µg/mL)

## CC(=O)N1CCN(c2ccc(OCC3COC(Cn4ccnc4)(c4ccc(Cl)cc4Cl)O3)cc2)CC1 (stereo not drawn) [KETOCONAZOLE]
Nakaseomyces glabratus
  IC50: 0.7 µM
  MIC: 4.7 µM (≈ 2.5 µg/mL)
Candida tropicalis
  IC50: 0.04 µM
  MIC: 0.19 µM (≈ 0.101 µg/mL)
Candida albicans [1]
  IC50: 0.3 µM
Aspergillus fumigatus [2]
  IC50: 2.7 µM
  MIC: 4.7 µM (≈ 2.5 µg/mL)
Pichia kudriavzevii
  IC50: 0.4 µM
  MIC: 1.1 µM (≈ 0.585 µg/mL)
Candida albicans [3]
  IC50: < 0.01 µM
  MIC: 0.01 µM (≈ 0.00531 µg/mL)
Aspergillus flavus
  IC50: 2.8 µM
  MIC: 4.7 µM (≈ 2.5 µg/mL)
Aspergillus niger
  IC50: 6 µM
  MIC: 9.4 µM (≈ 5 µg/mL)
Candida albicans [4]
  IC50: < 0.01 µM
  MIC: 0.01 µM (≈ 0.00531 µg/mL)
Cryptococcus neoformans [5]
  IC50: 0.1 µM
  MFC: 1.2 µM (≈ 0.638 µg/mL)
  MIC: 0.3 µM (≈ 0.159 µg/mL)
Candida parapsilosis
  IC50: 0.04 µM
  MIC: 0.13 µM (≈ 0.0691 µg/mL)
Cryptococcus neoformans [15]
  IC50: 0.02 µM
  MFC: 0.59 µM (≈ 0.314 µg/mL)
  MIC: 0.15 µM (≈ 0.0797 µg/mL)
Aspergillus fumigatus [6]
  IC50: 3.2 µM
  MIC: 7.1 µM (≈ 3.77 µg/mL)
[7]
  IC50: 0.1 µM
  MIC: 0.7 µM (≈ 0.372 µg/mL)
Candida albicans [8]
  IC50: 0.01 µM
  MIC: 0.02 µM (≈ 0.0106 µg/mL)
Trichophyton rubrum [9]
  IC50: 0.01 µM
  MIC: 0.08 µM (≈ 0.0425 µg/mL)
[10]
  IC50: 0.2 µM
  MIC: 0.4 µM (≈ 0.213 µg/mL)
Candida albicans [11]
  IC50: 0.01 µM
  MIC: 0.03 µM (≈ 0.0159 µg/mL)
Candida albicans [12]
  IC50: < 0.01 µM
  MIC: 0.1 µM (≈ 0.0531 µg/mL)
Candida albicans [13]
  IC50: 0.01 µM
  MIC: 0.02 µM (≈ 0.0106 µg/mL)
Trichophyton rubrum [14]
  IC50: 0.02 µM
  MIC: 0.04 µM (≈ 0.0213 µg/mL)
